# Bioassay records: PubChem, Broad Institute
# This is a sample that favours compounds with a hit; in the whole collection about 2.1% have one here.
# EWS-Fli inh = inhibitors of EWS/Fli oncoprotein transcriptional activity; AID 651661; A673 NR0B1-luciferase reporter, viability-normalised; hit rate 0.67% among 350,000; inhibition, % at 12.6 µM;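 active = mean inhibition of at least 50% after viability correction, with every replicate also passing that limit; inconclusive = mean reaches 50% but only one of two replicates passes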;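 note: firefly luciferase signal divided by Alamar Blue viability fluorescence both relative to DMSO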
# MLL AF4-AF9 inh = inhibitors of human MLL-AF4/AF9 interaction | hit rate 0.47% among 350,000 | P42568 | AlphaScreen, biotin-AF4 peptide binding to FLAG-AF9 | inhibition, % at 10 µM;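 active = every replicate reaching a set inhibition limit, whatever the replicate mean, cut at about 25% in these data; inconclusive = mean inhibition reaches that limit but some replicates miss it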;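 note: 0% = plate neutral control median and 100% = total signal loss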
# Target sequence (P42568 whole entry, looked up): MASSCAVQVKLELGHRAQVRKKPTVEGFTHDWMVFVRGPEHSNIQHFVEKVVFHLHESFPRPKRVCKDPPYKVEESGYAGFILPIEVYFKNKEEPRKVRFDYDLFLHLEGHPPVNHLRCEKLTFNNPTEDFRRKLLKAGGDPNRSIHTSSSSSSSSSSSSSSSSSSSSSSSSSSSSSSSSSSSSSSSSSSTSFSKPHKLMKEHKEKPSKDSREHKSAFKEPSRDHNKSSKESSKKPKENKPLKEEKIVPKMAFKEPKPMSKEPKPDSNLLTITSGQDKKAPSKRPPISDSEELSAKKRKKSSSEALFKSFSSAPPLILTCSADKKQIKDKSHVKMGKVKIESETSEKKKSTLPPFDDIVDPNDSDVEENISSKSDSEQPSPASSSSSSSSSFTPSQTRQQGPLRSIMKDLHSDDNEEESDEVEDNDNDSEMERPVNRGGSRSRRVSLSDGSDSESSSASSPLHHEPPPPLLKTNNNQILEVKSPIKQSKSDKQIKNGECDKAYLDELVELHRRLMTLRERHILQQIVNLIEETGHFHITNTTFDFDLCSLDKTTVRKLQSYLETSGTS
# Xi reactivation = activators of X-chromosome reactivation in mouse fibroblasts | XiGFP mouse fibroblasts, % GFP-positive cells imaging, 3 d; cells co-treated with 5-aza-dC sensitizer; scaled so ellipticine positive control = 100% | hit rate 0.055% among 360,000 | activation, % at 7.58 µM;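 active = mean normalized replicate activation at least 10% and every replicate at or above 10%; inconclusive = only one of the two criteria met; inactive = mean below 10% and not all replicates reach 10%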;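 note: 0% = median of on-plate neutral control wells and 100% = ellipticine 6 µM median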
#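 material = 68-5-11 XiGFP fibroblast line | medium = DMEM plus 5-aza-dC sensitizer | schedule = 3 days compound exposure | benchmarks = positive control ellipticine, 6 µM final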
# PAX8 reporter = PAX8 transcriptional activity inhibition. RMG-I TPO-luciferase reporter, SteadyGlo, 24 h. inhibition, % at 12.6 µM. hit rate 1.2% among 360,000. AID 652154;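 active = mean replicate inhibition at least 60% with every replicate also reaching 60%; inconclusive = only one of the two criteria is met; inactive = mean below 60% and not all replicates reaching 60%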;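 note: luciferase light reporting Pax8 driven TPO promoter activity; plate controls were median of neutral control wells for no effect and mitoxantrone controls for full effect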
# INS-1E GSIS act = primary screen for activators of insulin secretion dependent on glucose, INS-1E cells, GLuc reporter luminescence | INS-1E GLuc reporter insulin secretion, 2-3 h | activation, % at 16.6 µM | hit rate 0.61% among 370,000;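 active = lowest replicate activation of at least 40%, so every replicate reaches that level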;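 note: 0% = median of neutral control wells and 100% = median of IBMX positive control wells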
# PGC1a acetyl inh = lowers PGC1a acetylation signal in U2OS cells. AlphaScreen anti-acetyl-lysine; with virally co-expressed GCN5 acetyltransferase. inhibition, % at 15.6 µM. hit rate 0.17% among 350,000. AID 651687;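 active = every replicate shows inhibition of at least 40%; inconclusive = mean inhibition at least 40% but some replicate below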;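 note: 0% = neutral control wells and 100% = positive control wells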
# The depositor's hits bear a star; ? = inconclusive; nt = no result given.
SMILES,EWS-Fli inh,MLL AF4-AF9 inh,Xi reactivation,PAX8 reporter,INS-1E GSIS act,PGC1a acetyl inh
N[C@@H](CO)c1nnc([C@H](CCC(=O)O)NC(=O)C2CCNCC2)o1,-5.8,-2.1,-0.2,-11.3,13.1,7.4
CN1C(=O)c2cc(NC(=O)C3CCCC3)ccc2OC[C@@H]2O[C@@H](CC(=O)NCCc3ccncc3)CC[C@H]21,-3.0,2.6,0.1,5.4,-4.4,-4.6
C[C@@H]1CCCCO[C@H](CN(C)C(=O)Nc2ccc(C(F)(F)F)cc2)[C@@H](C)CN([C@@H](C)CO)C(=O)c2cc(NC(=O)Nc3ccccc3)ccc2O1,-10.8,-2.4,0.0,93.4*,-1.8,8.8
COc1ccccc1/C=C/C(=O)OCCCN(C)C,4.0,-0.6,70.6*,-11.2,8.1,nt
C/C=C/c1cnc2c(c1)C(=O)N([C@@H](C)CO)C[C@H](C)[C@@H](CN(C)C(=O)C1CCC1)O2,-7.2,nt,0.3,nt,14.5,6.1
O=C(C[C@@H]1C[C@H]2c3cc(NC(=O)Nc4ccc(C(F)(F)F)cc4)ccc3O[C@H]2[C@@H](CO)O1)NCCc1ccccc1,26.5,-0.4,0.2,11.5,-2.4,6.8
O=C(Nc1ccc(F)cc1)C(Sc1nnc2ccccn12)c1ccccc1 (centres undefined),5.5,49.5*,0.1,20.3,-20.0,nt
COc1ccc([Si](C)(C)[C@@H]2[C@@H](CCO)O[C@]3(C(=O)N4c5c(cc(OC)cc53)C(C)=CC4(C)C)[C@H]2C)cc1,31.2,6.3,nt,106.2*,nt,-8.9
CC1(C(=O)O)CCCN1C(=O)c1ccccc1OC(F)(F)F (centres undefined),-12.4,0.7,0.0,72.7*,-6.0,-15.7
O=C(N/N=C/c1ccco1)c1cc(-c2ccc3ccccc3c2)n[nH]1,nt,nt,nt,nt,82.7*,-9.7
COc1ccc(NC(=O)N(C)C[C@H]2OCCCC[C@@H](C)Oc3ccc(NC(=O)Cc4ccccc4)cc3C(=O)N([C@@H](C)CO)C[C@@H]2C)cc1,-12.9,0.7,-0.1,nt,-17.3,4.2
Cc1ccc(S(=O)(=O)Nc2ccc3c(c2)C(=O)N([C@@H](C)CO)C[C@H](C)[C@@H](CN(C)C(=O)Nc2ccc(C(F)(F)F)cc2)OCCCC[C@@H](C)O3)cc1,9.2,1.8,0.2,74.7*,-12.8,-8.8
Cc1nc(NC(=O)c2cccc(-c3cc4ccccc4oc3=O)c2)ccc1Br,nt,nt,0.2,-7.3,73.1*,nt
COc1cc(OC)c(OC)cc1/C=C1/Cc2ccccc2C1=O,3.3,-3.3,0.2,-7.3,0.2,8.9
COc1nc(Nc2nc3ccccc3c(=O)[nH]2)nc2ccc(C)cc12,34.8,-5.3,-0.7,75.7*,-4.5,-2.2
CCCNC(=O)C[C@@H]1CC[C@H]2[C@H](COc3ccc(NC(=O)Nc4c(C)noc4C)cc3C(=O)N2C)O1,-1.2,-0.9,0.3,-19.7,2.7,-3.3
O=C(C[C@H]1C=C[C@H](NC(=O)C2CC2)[C@@H](CO)O1)Nc1nccs1,0.2,1.2,0.1,-5.2,1.2,-0.9
C[C@@H]1CN([C@H](C)CO)C(=O)c2cc(N(C)C)ccc2O[C@H]1CN(C)Cc1ccc(Cl)c(Cl)c1,46.8,28.4*,-1.2,25.4,-40.6,-8.4
Cc1ccc(S(=O)(=O)Nc2ccc3c(c2)C(=O)N([C@H](C)CO)C[C@H](C)[C@@H](CN(C)C(=O)Nc2ccc(C(F)(F)F)cc2)OCCCC[C@@H](C)O3)cc1,-0.4,0.7,0.3,-3.1,-0.2,0.2
COCC(=O)N(C[C@H]1N[C@H](CO)[C@@H]1c1ccc(-c2cncnc2)cc1)C(C)C,nt,-2.0,0.4,nt,4.2,4.6
O=C(COc1ccc(S(=O)(=O)N2CCOCC2)cc1Cl)N1CCCC1,8.0,41.7*,0.0,-3.0,-3.6,nt
CCOC(=O)c1cn(-c2ccccc2)nc1-c1ccncc1,nt,nt,nt,nt,40.2*,nt
Cc1cccc(N(C)S(=O)(=O)c2ccc(-c3cc(C)no3)s2)c1,53.6*,0.7,1.8,38.3,nt,-17.6
O=S(=O)(N[C@H]1CC[C@@H](CCn2cc(Cc3ccccc3)nn2)O[C@H]1CO)c1ccccc1F,nt,1.5,0.0,nt,-6.7,-5.1
CC(C)NC(=O)Nc1ccc2c(c1)C(=O)N([C@H](C)CO)C[C@H](C)[C@H](CN(C)S(=O)(=O)c1ccc(Cl)cc1)OCCCC[C@H](C)O2,-2.4,3.4,-0.1,6.2,-37.7,-2.9
